Experimental data as given in ChEMBL document CHEMBL2346560, “Structure and function of a potent lipopolysaccharide-binding antimicrobial and anti-inflammatory peptide” (J Med Chem, 2013).
Values after ≈ are worked out from the molar mass of the structure shown. Active and inactive are the calls of the source. No cut-off for these calls is given here. Bridge positions count the residues as written; N and C are the ends. Peptide text beside a SMILES is read from it.

Key:
Candida albicans [1] = assay: Antifungal activity against Candida albicans ATCC 2002 treated with MgCl2 after 16 hrs by broth dilution method; assay type: functional; settings: ATCC 2002, 16 h
How it was run: (§1)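 Salt sensitivity of the MIC. Peptide was tested in water, NaCl, CaCl2, MgCl2 or PBS (Na2HPO4-NaH2PO4, pH 7.4), with every salt at 150 mM. Values are means of three independent experiments, each run in duplicate.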

Bacillus subtilis [2] = assay: Antibacterial activity against Bacillus subtilis 6633 treated with NaCl after 16 hrs by broth dilution method; assay type: functional; settings: Bacillus subtilis, 6633, 16 h; how it was run: as §1
Candida albicans [3] = assay: Antifungal activity against Candida albicans ATCC 2002 treated with NaCl after 16 hrs by broth dilution method; assay type: functional; settings: ATCC 2002, 16 h; how it was run: as §1
Pseudomonas aeruginosa [4] = assay: Antibacterial activity against Pseudomonas aeruginosa ATCC 27853 treated with MgCl2 after 16 hrs by broth dilution method; assay type: functional; settings: ATCC 27853, 16 h; how it was run: as §1
Staphylococcus aureus [5] = assay: Antibacterial activity against Staphylococcus aureus ATCC 2592 treated with CaCl2 after 16 hrs by broth dilution method; assay type: functional; settings: ATCC 2592, 16 h; how it was run: as §1
[6] = Toxicity in human RBC assessed as induction of hemolysis at 25 ug/mL after 30 mins relative to control; assay type: cell-based, Erythrocyte; settings: red blood cells (RBC), read-out: Activity
How it was run: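 Human red blood cells incubated with peptide. Hemoglobin release read as absorbance at 540 nm and expressed against 1% Triton X-100 as positive control.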

Bacillus subtilis [7] = assay: Antibacterial activity against Bacillus subtilis 6633 after 16 hrs by broth dilution method; assay type: functional; settings: Bacillus subtilis, 6633, 16 h
How it was run: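 MIC determined by an earlier in-house method. Values are means of three independent experiments, each run in duplicate.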

RAW264.7 [8] = assay: Antiinflammatory activity in mouse RAW264.7 cells assessed as inhibition of LPS-induced JNK1 expression preincubated for 1 hr prior to LPS-challenge measured after 3 hrs by Western blotting analysis; assay type: functional, cell-based
How it was run: (§2)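 RAW 264.7 cells (1 × 10^6/well) were serum-starved in RPMI-1640 for 16 h. They were pretreated with peptide (0, 5, 10, 20 µg/mL) for 1 h, then given LPS (E. coli 055:B5, 0 or 100 ng/mL) for 3 h. Cells were washed in ice-cold PBS, and cytoplasmic or nuclear fractions were blotted for TLR4, JNK, NF-κB p65 and β-actin. Control was LPS alone.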

Staphylococcus aureus [9] = assay: Antibacterial activity against ampicillin, benzylpencillin-resistant Staphylococcus aureus 08A875 after 16 hrs by broth dilution method; assay type: functional; settings: 08A875, 16 h
How it was run: (§3)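 MIC read-out, reported in µg/mL with µM equivalents. Each value is the mean of three independent experiments, each run in duplicate.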

RAW264.7 [10] = assay: Cytotoxicity against mouse RAW264.7 cells at 200 ug/mL after 24 hrs by MTT assay relative to control; assay type: cell-based; settings: raw264.7, 24 h
RAW264.7 [11] = assay: Antiinflammatory activity in mouse RAW264.7 cells assessed as inhibition of LPS-induced MCP1 production after 24 hrs by ELISA; assay type: functional, cell-based
How it was run: (§4)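 RAW 264.7 cells (2 × 10^5) were plated and allowed to adhere. They were given peptide (2.5, 5, 10, 20 µg/mL) with or without LPS (E. coli 055:B5, 20 ng/mL) for 24 h. Supernatant TNF-α, IL-6 and MCP-1 were measured by ELISA at A450. Controls were LPS alone and untreated cells. Mean ± SEM of three separate experiments.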

RAW264.7 [12] = assay: Cytotoxicity against mouse RAW264.7 cells at 100 ug/mL after 24 hrs by MTT assay relative to control; assay type: cell-based; settings: raw264.7, 24 h
Escherichia coli [13] = assay: Bactericidal activity against Escherichia coli ATCC 25922 at 10 times MIC after 20 mins by colony counting assay (reference value: 79.3 CFU); assay type: functional
Staphylococcus aureus [14] = assay: Antibacterial activity against Staphylococcus aureus ATCC 2592 treated with MgCl2 after 16 hrs by broth dilution method; assay type: functional; settings: ATCC 2592, 16 h; how it was run: as §1
Bacillus subtilis [15] = assay: Antibacterial activity against Bacillus subtilis 6633 treated with MgCl2 after 16 hrs by broth dilution method; assay type: functional; settings: Bacillus subtilis, 6633, 16 h; how it was run: as §1
RAW264.7 [16] = assay: Antiinflammatory activity in mouse RAW264.7 cells assessed as inhibition of LPS-induced TNF alpha production at 20 ug/mL after 24 hrs by ELISA relative to control; assay type: functional; settings: RAW264.7, 24 h; how it was run: as §4
Candida albicans [17] = assay: Antifungal activity against ampicillin, benzylpencillin-resistant Candida albicans 080227710 after 16 hrs by broth dilution method; assay type: functional; settings: Candida albicans, 080227710, 16 h; how it was run: as §3
RAW264.7 [18] = assay: Antiinflammatory activity in mouse RAW264.7 cells assessed as inhibition of LPS-induced NO production at 10 ug/mL after 24 hrs by spectrophotometric analysis relative to control; assay type: functional; settings: RAW264.7, 24 h
How it was run: (§5)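 RAW 264.7 cells (1 × 10^7) in RPMI-1640 with 10% FBS and penicillin/streptomycin were treated with peptide (2.5, 5, 10, 20 µg/mL) with or without LPS (E. coli 055:B5, 100 ng/mL) for 24 h. Medium nitrite was measured with Griess reagent at A540 against a NaNO2 standard curve. Control was LPS alone. Mean ± SEM of three separate experiments.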

Escherichia coli [19] = assay: Bactericidal activity against Escherichia coli ATCC 25922 at 5 times MIC after 40 mins by colony counting assay (reference value: 131.7 CFU); assay type: functional
RAW264.7 [20] = assay: Antiinflammatory activity in mouse RAW264.7 cells assessed as inhibition of LPS-induced JNK2 expression at 10 to 20 ug/mL preincubated for 1 hr prior to LPS-challenge measured after 3 hrs by Western blotting analysis; assay type: functional, cell-based; how it was run: as §2
Escherichia coli [21] = assay: Bactericidal activity against Escherichia coli ATCC 25922 at MIC after 20 mins by colony counting assay (reference value: 79.3 CFU); assay type: functional
RAW264.7 [22] = assay: Cytotoxicity against mouse RAW264.7 cells at 50 ug/mL after 24 hrs by MTT assay relative to control; assay type: cell-based; settings: raw264.7, 24 h
Escherichia coli [23] = assay: Antibacterial activity against ampicillin, benzylpencillin-resistant Escherichia coli 08A866 after 16 hrs by broth dilution method; assay type: functional; settings: 08A866, 16 h; how it was run: as §3
Pseudomonas aeruginosa [24] = assay: Antibacterial activity against ampicillin, benzylpencillin-resistant Pseudomonas aeruginosa 08031205 after 16 hrs by broth dilution method; assay type: functional; settings: Pseudomonas aeruginosa, 08031205, 16 h; how it was run: as §3
Candida albicans [25] = assay: Antifungal activity against ampicillin, benzylpencillin-resistant Candida albicans 08022821 after 16 hrs by broth dilution method; assay type: functional; settings: Candida albicans, 08022821, 16 h; how it was run: as §3
Escherichia coli [26] = assay: Antibacterial activity against ampicillin, benzylpencillin-resistant Escherichia coli 08A852 after 16 hrs by broth dilution method; assay type: functional; settings: 08A852, 16 h; how it was run: as §3
RAW264.7 [27] = assay: Antiinflammatory activity in mouse RAW264.7 cells assessed as inhibition of LPS-induced NO production at 2.5 ug/mL after 24 hrs by spectrophotometric analysis relative to control; assay type: functional; settings: RAW264.7, 24 h; how it was run: as §5
Candida albicans [28] = assay: Antifungal activity against Candida albicans ATCC 2002 after 16 hrs by broth dilution method; assay type: functional; settings: ATCC 2002, 16 h; how it was run: as §3
Escherichia coli [29] = assay: Bactericidal activity against Escherichia coli ATCC 25922 at MIC after 120 mins by colony counting assay (reference value: 1868.3 CFU); assay type: functional
Staphylococcus aureus [30] = assay: Antibacterial activity against Staphylococcus aureus ATCC 2592 treated with NaCl after 16 hrs by broth dilution method; assay type: functional; settings: ATCC 2592, 16 h; how it was run: as §1
Candida albicans [31] = assay: Antifungal activity against Candida albicans ATCC 2002 treated with PBS after 16 hrs by broth dilution method; assay type: functional; settings: ATCC 2002, 16 h; how it was run: as §1

`CC[C@H](C)[C@H](NC(=O)[C@H](Cc1cnc[nH]1)NC(=O)[C@H](CO)NC(=O)[C@@H](NC(=O)[C@@H](NC(=O)[C@@H](NC(=O)[C@@H](NC(=O)[C@H](CCCNC(=N)N)NC(=O)[C@H](CC(C)C)NC(=O)[C@H](CCCCN)NC(=O)[C@H](CCC(=O)O)NC(=O)[C@H](CCCCN)NC(=O)[C@H](CC(C)C)NC(=O)[C@H](CCCCN)NC(=O)[C@@H]1CSSC[C@H](NC(=O)[C@H](CCCCN)NC(=O)[C@@H](N)CCCNC(=N)N)C(=O)N[C@@H](CC(N)=O)C(=O)N[C@@H](Cc2ccccc2)C(=O)N[C@@H](CC(C)C)C(=O)N1)[C@@H](C)O)C(C)C)[C@@H](C)CC)[C@@H](C)O)C(=O)N[C@@H](CC(=O)O)C(=O)N[C@@H](CCCCN)C(=O)N[C@H](C(=O)N[C@@H](CC(C)C)C(=O)N[C@@H](CCCNC(=N)N)C(=O)N1CCC[C@H]1C(=O)N[C@@H](CCC(N)=O)C(=O)NCC(=O)O)C(C)C` (H-RKCNFLCKLKEKLRTVITSHIDKVLRPQG-OH; disulfide 3-7) showed an MIC (Candida albicans [1]) of 2.35 µg/mL (≈ 0.686 µM), an MIC (Bacillus subtilis [2]) of 75 µg/mL (≈ 21.9 µM) and an MIC (Candida albicans [3]) of 2.35 µg/mL (≈ 0.686 µM). It also gave an MIC (Pseudomonas aeruginosa [4]) of 18.8 µg/mL (≈ 5.48 µM), an MIC (Staphylococcus aureus [5]) of 4.69 µg/mL (≈ 1.37 µM) and a hemolysis at 0.5 h, 25 ug/mL [6] of 3.5%. For the same compound, the MIC (Bacillus subtilis [7]) was greater than 100 µg/mL, the inhibition (RAW264.7 [8]) was “Dose-dependent effect” and the MIC (Staphylococcus aureus [9]) was 5.48 µM (≈ 18.8 µg/mL). For the same compound, the Activity (RAW264.7 [10]) was 5.1%, the inhibition (RAW264.7 [11]) was “Dose-dependent effect” and the Activity (RAW264.7 [12]) was 3.3%. It also gave a CFU (Escherichia coli [13]) of 0, an MIC (Staphylococcus aureus [14]) of 9.38 µg/mL (≈ 2.74 µM) and an MIC (Bacillus subtilis [15]) of 75 µg/mL (≈ 21.9 µM). The inhibition at 20 µg/mL (RAW264.7 [16]) was 60%, the MIC (Candida albicans [17]) was 5.48 µM (≈ 18.8 µg/mL) and the inhibition at 10 µg/mL (RAW264.7 [18]) was 50%. The CFU (Escherichia coli [19]) was 0, the inhibition (RAW264.7 [20]) was “Active” and the CFU (Escherichia coli [21]) was 11.3. For the same compound, the Activity (RAW264.7 [22]) was 2.7%, the MIC (Escherichia coli [23]) was 2.74 µM (≈ 9.38 µg/mL) and the MIC (Pseudomonas aeruginosa [24]) was 2.74 µM (≈ 9.38 µg/mL). For the same compound, the MIC (Candida albicans [25]) was 2.74 µM (≈ 9.38 µg/mL), the MIC (Escherichia coli [26]) was 1.37 µM (≈ 4.69 µg/mL) and the inhibition at 2.5 µg/mL (RAW264.7 [27]) was 17%. The MIC (Candida albicans [28]) was 1.37 µM (≈ 4.69 µg/mL), the CFU (Escherichia coli [29]) was 0 and the MIC (Staphylococcus aureus [30]) was 4.69 µg/mL (≈ 1.37 µM). The MIC (Candida albicans [31]) was 2.35 µg/mL (≈ 0.686 µM).
